Measurements as given in paper PMC4245089 (International Journal of Nanomedicine, 2014).
Where “and” joins values, the source holds several entries; their conditions need not be identical. Identical values can stand only once. Entries after “also recorded” stand apart in the source; their conditions may differ.

Tests used:
P. berghei-ANKA = test: Dose kinetics / antimalarial efficacy in P. berghei-ANKA-infected C57BL/6 mice; assay type: in vivo, Plasmodium berghei; details: oral, 10 mg/kg body weight
Outline: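 C57BL/6 mice were infected intravenously with 2.5×10^6 P. berghei-ANKA parasites. Oral dosing began 24 h post-infection and ran twice weekly for 1 month at 10, 20 and 40 mg/kg body weight. Parasitemia was counted every fourth day, and mean survival days were recorded. Optimum dose was set by Peterson's test and mortality rate. Data are mean ± SEM, n=6.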

[1] = Aqueous dispersibility and storage stability of lyophilized powder; assay type: physicochemical
[2] = mice, oral
[3] = test system: Human fibroblast L-929 cells; test: Cell viability assay; assay type: cell-based; details: 8.11-129.88 μmol/L; 24, 48 and 72 hours
Outline: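 L-929 fibroblasts seeded at 1×10^4 cells/well in DMEM. Exposed to native or nanoparticle test compound at 8.11–129.88 μmol/L for 24, 48 and 72 h. MTT (12 mM) added for 2 h at 37°C. Formazan dissolved in DMSO for 1 h at 37°C in the dark. Absorbance read at 595 nm.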

[4] = test system: P. falciparum 3D7 strain (chloroquine sensitive); test: Growth inhibition of blood-stage P. falciparum 3D7 by microscopy; assay type: cell-based, Plasmodium falciparum
Outline: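 Human RBCs were infected with synchronized 3D7 ring stages and held at 10% hematocrit and 2% parasitemia, with medium changed every 24 h. Ten concentrations were run in duplicate, and stage of action was tested at 2.5 μM. Giemsa smears were read at 48 and 72 h. Percent parasitemia was taken as infected/total RBCs over at least ten fields. Dead parasites were scored by lost membrane, shrinkage or unstained cytoplasm.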

uninfected erythrocytes = test: Nanotized curcumin uptake assay by fluorimetry, uninfected erythrocytes; assay type: cell-based; details: 1 μM
[5] = test system: P. berghei-ANKA-infected C57BL/6 mice; test: Liver and kidney function tests; assay type: in vivo; details: serum
parasitized erythrocytes = test: Nanotized curcumin uptake assay by fluorimetry, parasitized erythrocytes; assay type: cell-based; details: treated (parasitized) cultures, 1 μM
[6] = day 6, curcumin forms 20 mg/kg oral biweekly
[7] = day 15, curcumin forms 20 mg/kg oral biweekly
[8] = day 21, curcumin forms 20 mg/kg oral biweekly

Compound	ALP [5, 6]	Bilirubin [5, 6]	Creatinine [5, 6]	SGOT activity [5, 6]	SGPT activity [5, 6]	Urea [5, 6]	ALP [5, 7]	Bilirubin [5, 7]	Creatinine [5, 7]	SGOT activity [5, 7]	SGPT activity [5, 7]	Urea [5, 7]	Bilirubin [5, 8]	Creatinine [5, 8]	SGOT activity [5, 8]	SGPT activity [5, 8]	Urea [5, 8]	also measured
COc1cc(C=CC(=O)CC(=O)C=Cc2ccc(O)c(OC)c2)ccc1O [native curcumin, 1,7-bis(4-hydroxy 3-methoxyphenyl)-1,6-heptadiene-3,5-dione]	30.72±2.92 KA units	1.6 mg/dL and 1.60 ± 0.36 mg/dL	3.29 ± 0.37 mg/dL	66.43±0.65 U/L	98.34±4.68 U/L	54.24 ± 2.37 mg/dL	28.81±2.65 KA units	2.19 ± 0.20 mg/dL	2.90 ± 0.46 mg/dL	72.80±0.71 U/L	102.69±5.71 U/L	61.72 ± 2.61 mg/dL	2.10 mg/dL and 2.10 ± 0.25 mg/dL	2.70 ± 0.51 mg/dL	75.71±0.47 U/L	136.31±6.45 U/L	87.46 ± 2.54 mg/dL	survival (to day) (P. berghei-ANKA): 20 days; dispersibility / solubility in water [1]: only soluble in organic solvents such as dimethyl sulfoxide; also recorded: completely insoluble in water; time post-feeding until which curcumin was present/detectable in plasma [2]: 15 h; cytotoxicity (growth inhibition of L-929 cells) [3]: marginal cytotoxic effects; IC50 ([4]; Plasmodium falciparum, 3D7, read-out: IC50 for growth inhibition of parasites): 5 µM; parasites eradicated ([4]; synchronized ring stage culture, 2.5 μM, 72 hours): 60%; concentration found inside the cells (uninfected erythrocytes; first growth cycle, n=3): 240 nM; concentration found inside the cells (uninfected erythrocytes; second growth cycle): 100 nM; ALP [5, 8]: 36.91±2.67 KA units; concentration found inside the cells (parasitized erythrocytes; first growth cycle, n=3): 300 nM; concentration found inside the cells (parasitized erythrocytes; second growth cycle): 250 nM
CCN(CC)CCCC(C)Nc1ccnc2cc(Cl)ccc12 (stereo not drawn) [chloroquine]	16.4±2.61 KA units	1.15 ± 0.16 mg/dL	2.10 ± 0.24 mg/dL	36.20±0.72 U/L	39.41±4.32 U/L	50.32 ± 2.43 mg/dL	10.6±2.31 KA units	1.82 ± 0.18 mg/dL	1.60 ± 0.27 mg/dL	33.31±0.61 U/L	32.34±3.42 U/L	40.82 ± 2.51 mg/dL	0.60 ± 0.24 mg/dL	1.23 ± 0.17 mg/dL	14.14±0.51 U/L	30.17±3.61 U/L	33.44 ± 2.56 mg/dL	
